Assay results of several laboratories.
Each line is one published result; the experiments were not run side by side. pIC50: −log10 of the molar value. ≈ marks a conversion by molar mass, not a printed value.

`Cc1ccc(CNC(=O)c2cn(Cc3ccc(Cl)cc3)c3ccc(Oc4ccccc4)cc3c2=O)cc1` gave a pIC50 of 3.98 (MCF7; cell growth or viability, MTT; 48 h).
`COc1cccc(C=Nc2ccc(SCc3cc(=O)c(O)co3)cc2)c1` gave a pIC50 of 4.93 (DPPH scavenging, absorbance; 30 min).
`S=P1(C2CCCCC2)CCCCC1` has a pIC50 of less than 4.00 (SW-620; cell growth or viability, MTT; 72 h).
The inhibition of `O=C(N1CCC2(CC1)OCC(CNS(=O)(=O)c1ccc(-c3ccccc3)cc1)O2)C1(c2ccccc2)CCCC1` (centres unmarked) is reported as 75% (Chikungunya virus; viral replication, inhibitor; 40 µM).
For `O=c1cc(CSc2ccc(N=Cc3ccc(O)cc3)cc2)occ1O`, the pIC50 was 5.05 (DPPH scavenging, absorbance; 30 min).
The inhibition of `CC(C)(C(=O)N1CCC2(CC1)OCC(CN1CCCCS1(=O)=O)O2)c1ccccc1` (centres unmarked) is reported as less than 50% (Chikungunya virus; viral replication, inhibitor; 40 µM).
`CCc1ccccc1C=Nc1ccc(SCc2cc(=O)c(O)co2)cc1` gave a pIC50 of 4.60 (DPPH scavenging, absorbance; 30 min).
The viability of `O=C(Nc1ccc(Cl)cc1)Nc1cccc(-c2cn(Cc3ccc(Br)cc3)nn2)c1` is reported as 96.5% (MCF7; cell growth or viability, CCK-8; 50 µM, 48 h).
With `O=C(NCc1ccc(F)cc1)c1cn(Cc2ccc(C(F)(F)F)cc2)c2ccc(Oc3ccccc3)cc2c1=O` the pIC50 was greater than 4.92 (MCF7; cell growth or viability, MTT).
`O=c1cc(CSc2ccc(N=Cc3ccc([N+](=O)[O-])cc3)cc2)occ1O` gave a pIC50 of 4.54 (DPPH scavenging, absorbance; 30 min).
`CC[C@H](C)C[C@H](C)CCCCCCCCC(=O)N[C@H]1C[C@@H](O)[C@@H](NCCN)NC(=O)[C@@H]2[C@@H](O)CCN2C(=O)[C@H]([C@H](O)CCN)NC(=O)[C@H]([C@H](O)[C@@H](O)c2ccc(O)cc2)NC(=O)[C@@H]2C[C@@H](O)CN2C(=O)[C@H]([C@@H](C)O)NC1=O` has an MIC of 2 mg/L (≈ 1.83 µM) (Candidozyma auris; microbial growth, broth dilution; 48 h).
With `O=C(NCc1ccc(C(F)(F)F)cc1)c1cn(Cc2ccc(F)cc2)c2ccc(Oc3ccccc3)cc2c1=O` the pIC50 was 3.96 (MCF7; cell growth or viability, MTT; 24 h).
`CC(Oc1ccc(O)cc1)(P(=O)(O)O)P(=O)(O)O` has a pIC50 of 3.26 (Chikungunya virus; viral replication; Vero).
`CCc1ccc(C=Nc2ccc(SCc3cc(=O)c(O)co3)cc2)cc1` gave a pIC50 of 4.69 (DPPH scavenging, absorbance; 30 min).
The EC50 of `S=c1[nH]nc(NCNc2n[nH]c(=S)s2)s1` is reported as 16 mg/L (≈ 57.5 µM) (Xanthomonas oryzae; microbial growth).
For `O=C(NCc1ccc(F)cc1)c1cn(Cc2ccc(F)cc2)c2ccc(Oc3ccccc3)cc2c1=O`, the pIC50 was less than 3.30 (MCF7; cell growth or viability, MTT; 24 h).
The GI50 of `CC(C)C[C@@H](NC(=O)[C@H](C)NC(=O)CNC(=O)[C@@H](NC=O)C(C)C)C(=O)N[C@@H](C)C(=O)N[C@@H](C(=O)N[C@H](C(=O)N[C@@H](C(=O)N[C@@H](Cc1c[nH]c2ccccc12)C(=O)N[C@H](CC(C)C)C(=O)N[C@@H](Cc1ccc2cc[nH]c2c1)C(=O)N[C@H](CC(C)C)C(=O)N[C@@H](Cc1c[nH]c2ccccc12)C(=O)N[C@H](CC(C)C)C(=O)N[C@@H](Cc1c[nH]c2ccccc12)C(=O)NCCO)C(C)C)C(C)C)C(C)C` is reported as 0.11 µM (MCF7; cell growth or viability, SRB; 48 h).
